# UPR XBP1 act = activators of adaptive XBP1 UPR arm, primary screen, cell-based, CHO-XBP1 luciferase reporter, luminescence, uHTS | AID 463104, 2010 | activation, % at 20 µM | IRE1-XBP1 UPR activation; percent of tunicamycin response, DMSO as zero | hit rate 0.33% among 330,000;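 active means versus positive control, 20 µM dose yields 30% or more activation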;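 further: 100% = tunicamycin at 10 µg/mL and 0% = DMSO only wells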
#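 Material: CHO-XBP1 cells stably carrying IRE1-XBP1-driven luciferase reporter | Medium: F12 with 10% serum | Compound dosing: 20 µM single concentration, DMSO 1% | Incubation: Overnight seeding at 37 °C, 6 h compound treatment at 37 °C | Detection: Steady-Glo luminescence read | Read-out basis: % activation of reporter signal versus tunicamycin and DMSO controls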
# UBC13 polyUb = UBC13 polyubiquitin chain formation inhibitors, primary screen, biochemical, TR-FRET, uHTS | Ubiquitin-conjugating enzyme E2 N (Homo sapiens), P61088 | inhibition, % at 20 µM | hit rate 0.47% among 330,000 | AID 485273, 2010; in the data active means inhibition above about 45%, passing the limit was not always enough
# Target sequence (P61088 whole entry, looked up): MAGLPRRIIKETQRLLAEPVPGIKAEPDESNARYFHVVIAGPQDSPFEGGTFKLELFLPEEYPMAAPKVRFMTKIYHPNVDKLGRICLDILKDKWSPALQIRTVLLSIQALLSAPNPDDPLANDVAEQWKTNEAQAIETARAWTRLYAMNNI
# Mdm2-MdmX inh = inhibitors of human Mdm2-MdmX association, primary screen, cell-based, luminescence, split luciferase, SaOS-2, uHTS | SaOS-2 split-luciferase Mdm2/MdmX complementation | Protein Mdm4 (Homo sapiens) + E3 ubiquitin-protein ligase Mdm2 (Homo sapiens), … | inhibition, % at 8 µM | AID 485346, 2010 | hit rate 3% among 330,000;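 active means inhibition of at least 50% at 8 µM in the primary screen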
# UPR CHOP act = activators of apoptotic CHOP UPR arm, primary screen, cell-based, CHO-CHOP luciferase reporter, luminescence, uHTS | activation, % at 10 µM | hit rate 0.34% among 330,000 | UPR activation; percent of tunicamycin response over DMSO baseline | AID 449763, 2010;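 active means at 10 µM dose, activation of 40% or more, normalized to positive control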;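 further: 100% = tunicamycin at 10 µg/mL and 0% = DMSO alone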
#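 System: CHO CHOP reporter cells. Amount: 500 cells per well. Buffer or medium: F12 medium, 10% FBS. Compound dosing: one dose, 10 µM in 0.5% DMSO. Incubation: 6 h compound exposure at 37 °C after overnight seeding. Technique: Steady-Glo luciferase luminescence. Benchmarks: tunicamycin and DMSO controls.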
# Apaf1 inhib = inhibitors of human Apaf-1 apoptosome, primary screen, biochemical, DEVD-Rh110 fluorescence, uHTS | Apoptotic protease-activating factor 1 (Homo sapiens), O14727 | reconstituted apoptosome caspase-3 activity | inhibition, % at 20 µM | hit rate 0.71% among 330,000 | AID 489030, 2010; active means inhibition of at least 40% at 20 µM;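 further: plate controls were DMSO wells for no effect and DEVD-CHO caspase inhibitor wells for full effect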
#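 Material: biochemical Apaf-1 apoptosome reconstitution. Medium: Hepes buffer, pH 7.5. Also added: cytochrome c activation, bis-DEVD rhodamine 110 substrate. Timing: 30 min compound preincubation, 50 min activation, room temperature. Measured by: rhodamine 110 fluorescence at Ex 480/Em 540 nm.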
# UPR CHOP confirm = activators of apoptotic CHOP UPR arm, confirmation, cell-based, CHO-CHOP luciferase reporter, single concentration | shares compounds with UPR CHOP act | CHO-CHOP cells, CHOP-luciferase reporter luminescence; percent of tunicamycin response, DMSO as zero | activation, % at 10 µM | hit rate 64% among 1,000; in the data active means activation above about 33%;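 further: 0% = DMSO wells and 100% = tunicamycin 10 µg/mL wells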
# UPR XBP1 confirm = IRE1-XBP1 UPR arm activators, confirmation, cell-based, CHO-XBP1 luciferase reporter, luminescence, single concentration; shares compounds with UPR XBP1 act; activation, % at 20 µM; hit rate 63% among 1,000;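 active means reporter signal at least 30% of the positive control's activation in two or more of four replicate wells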;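 further: plate controls were DMSO negative control for no effect and tunicamycin 10 µg/mL positive control for full effect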
# Casp3 UBC13 ctr = CASP3 inhibitor validation, counterassay for project on UBE2N polyubiquitination blockers, biochemical, one dose; shares compounds with UBC13 polyUb; Recombinant caspase-3, Caspase-Glo 3/7 luminescence, 60 min; inhibition, % at 20 µM; hit rate 4% among 1,400; AID 488856, 2010;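 active means mean inhibition across replicates above about 26%, limit read from the data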;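 further: plate controls were DMSO with caspase-3 for no effect and DMSO wells lacking enzyme for full effect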
# Target sequence (P42574 whole entry, looked up): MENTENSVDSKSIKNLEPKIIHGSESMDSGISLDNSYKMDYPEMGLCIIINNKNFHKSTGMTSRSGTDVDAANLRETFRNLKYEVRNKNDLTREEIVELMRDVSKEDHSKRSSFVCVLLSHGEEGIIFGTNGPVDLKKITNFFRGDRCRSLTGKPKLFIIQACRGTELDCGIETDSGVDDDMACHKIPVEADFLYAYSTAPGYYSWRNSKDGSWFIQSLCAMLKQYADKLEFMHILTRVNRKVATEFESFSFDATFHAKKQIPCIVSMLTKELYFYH
# UBC13 confirm = UBC13 polyubiquitination inhibitors, single-point retest, confirmation, biochemical, TR-FRET, single concentration; AID 488859, 2010; shares compounds with UBC13 polyUb; hit rate 68% among 1,400; inhibition, % at 10 µM; in the data active means inhibition above about 45%
# Mdm2-MdmX conf = Mdm2-MdmX complex disruptors, retested hits, confirmation, luminescence, single concentration. inhibition, % at 8 µM. shares compounds with Mdm2-MdmX inh. Mdm2-MdmX binding, luminescent assay. hit rate 55% among 10,000; in the data active means inhibition above about 40%
# Full FLuc ctr = full-length luciferase signal inhibition, confirmation, counter-screen for Mdm2/MdmX interaction inhibitor project, cell-based, single concentration, SaOS-2 | shares compounds with Mdm2-MdmX inh | SaOS-2 full-length luciferase counterscreen, luminescence | inhibition, % at 8 µM | hit rate 77% among 6,200 | AID 504607, 2011;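 active means mean inhibition at 8 µM reaching about 37%, which flags the compound as non-specific, limit read from the data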;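 further: p53-null SaOS-2 cells with luciferase driven by a doxycycline-inducible promoter; compound on cells about two nights before reading with doxycycline added after day one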
# Numbers without * were called inactive; . = no result shown. Most compounds without a hit are left out; they make up all but 4.1% or so of the library.
SMILES,UPR XBP1 act,UBC13 polyUb,Mdm2-MdmX inh,UPR CHOP act,Apaf1 inhib,UPR CHOP confirm,Mdm2-MdmX conf,Full FLuc ctr,others
CC1CCC/C=C/C(=O)c2c(O)cc(O)cc2CC(=O)O1 (stereo unspecified),-6,1,100*,55*,-11,91*,98*,56*,
C=CCNc1nc(C(=O)OCC(=O)N(Cc2ccccc2)C(C)C)cs1,-1,-1,3,-1,6,.,.,.,
Cc1ccc(CNC(=O)CC(C)S(=O)(=O)c2ccc3c(c2)NC(=O)C(C)S3)cc1 (stereo unspecified),-3,-2,-12,2,0,.,.,.,
C[C@@H]1CN([C@H](C)CO)C(=O)c2cc(NC(=O)Nc3ccc(C(F)(F)F)cc3)ccc2O[C@H]1CN(C)Cc1ccc(Cl)c(Cl)c1,19,-14,98*,184*,8,60*,47*,20,
C/C(=N/NC(=O)c1ccc(C(C)(C)C)cc1)c1ccccn1,0,51*,93*,556*,9,372*,44*,55*,Casp3 UBC13 ctr=61*;UBC13 confirm=101*
CC(=O)Nc1cccc(Oc2ncnc3scc(-c4ccccc4)c23)c1,6,3,-26,-1,5,.,.,.,
Cc1ccc(CSc2[nH]c(=O)ncc2C)cc1,-1,2,15,0,2,.,.,.,
COc1cc([N+](=O)[O-])cc(/C=N/NC(=O)c2ccc(NC(=O)c3ccc(C)cc3)cc2)c1O,38*,-34,88*,49*,3,64*,94*,33,UPR XBP1 confirm=44*
CCN1CCN(c2ccc(S(=O)(=O)N3CCOCC3)cc2NC(=O)c2ccc(Cl)s2)CC1,-4,17,27,2,24,.,.,.,
COc1cc(/C=C(/C#N)c2nc3ccccc3[nH]2)ccc1OCC(=O)Nc1ccccc1C,116*,-21,100*,299*,2,38*,17,.,UPR XBP1 confirm=79*
CSc1nc(-c2ccc(C)cc2)nc(C(Cl)Cl)n1,12,5,97*,52*,0,6,95*,40*,
OC(Cn1cnnc1)c1ccccc1 (stereo unspecified),-6,7,-17,0,-2,.,.,.,
COc1cccc(-c2cc(C(=O)NCCCn3ccnc3)c3ccccc3n2)c1,0,4,12,3,0,.,.,.,
COc1ccc(/C=c2\s/c(=C(/C#N)C(=O)NCc3ccco3)n(-c3ccccc3)c2=O)cc1,38*,-16,68*,43*,-12,8,-1,.,UPR XBP1 confirm=43*
O=C(COC(=O)C1CC1)NC(=O)c1ccccc1,0,11,18,0,-13,.,.,.,
CCOC(=O)c1ccc(NC(=O)c2nc[nH]c2C(=O)N2CCN(c3ccccc3)CC2)cc1,-4,-3,31,1,14,.,.,.,
Cc1cc(C)c2c(N)c(C(=O)c3ccccc3)sc2n1,2,3,8,0,0,.,.,.,
COc1ccc(OC)c(S(=O)(=O)Nc2ccccc2C(F)(F)F)c1,-2,-5,22,-3,-2,.,.,.,
Cn1nnnc1Sc1ncnc2scc(-c3ccc([N+](=O)[O-])cc3)c12,-4,-2,99*,93*,-2,105*,100*,50*,
CCCCOP(=O)(OCCCC)C(Nc1ccc(C(=O)OCC)cc1)c1ccncc1 (stereo unspecified),-4,4,-9,-1,18,.,.,.,
COC1=C(OC)c2ccccc2C(C(=O)O)N/C1=C(/C)Nc1ccncc1 (stereo unspecified),3,-4,-21,-3,4,.,.,.,
Clc1ccc(-n2nnnc2Sc2ncnc3sccc23)cc1,-9,20,90*,89*,0,112*,74*,43*,
O=S1(=O)Nc2c(ccc3cccnc23)-c2ccccc21,1,-8,100*,346*,13,425*,97*,54*,
CC(C)c1nnc(NC(=O)CCS(=O)(=O)c2nc(-c3cccs3)cc(C(F)(F)F)n2)s1,-6,-10,95*,74*,13,48*,44*,63*,
Cc1c(NS(=O)(=O)c2cccs2)cccc1-c1nc2cccnc2s1,1,2,-21,4,-17,.,.,.,
SMILES,UPR XBP1 act,UBC13 polyUb,Mdm2-MdmX inh,UPR CHOP act,Apaf1 inhib,UPR CHOP confirm,Mdm2-MdmX conf,Full FLuc ctr,others
CCn1cc(S(=O)(=O)NCCc2ccc(OC)c(OC)c2)cn1,-2,-8,6,-3,13,.,.,.,
CCOC(=O)c1sc(N(Cc2ccccc2)C(=O)CCl)nc1C,20,2,65*,49*,23,219*,11,.,
COc1ccc(C(C)=NNC(=O)c2cccc(S(=O)(=O)N3CCCC3)c2)cc1,1,-10,4,4,11,.,.,.,
COC(=O)c1cc(=O)n(Cc2ccc3c(c2)OCO3)c(=Nc2ccc(F)c(Cl)c2)s1,3,-2,62*,62*,9,73*,39,102*,
COc1ccc(-c2oc(NC(=O)CCl)c(C#N)c2-c2ccc(OC)cc2)cc1,24,9,98*,489*,12,218*,65*,55*,
O=C1c2cccc3c([N+](=O)[O-])ccc(c23)C(=O)N1CCc1ccccn1,9,-6,96*,58*,-1,24,9,.,
O=C(Nc1ccc(Cl)cc1)/C(=C/c1cccc(O)c1)c1nc2ccccc2s1,13,2,100*,114*,21,62*,100*,51*,
O=S(=O)(Nc1cccc2ncccc12)c1cccs1,-8,-2,74*,49*,11,-4,100*,52*,

# Screening results from PubChem BioAssay.
